≈ marks a conversion by molar mass, not a printed value. Calls of active or inactive are those of the source. The calls are words filed in the database; no cut-off is given here.
Tests used:
[1] = Thermodynamic solubility in pH 7.4 PBS/Cdx buffer incubated for 24 hrs at 22 degC by HPLC method; assay type: physicochemical; settings: read-out: Therm_solubility
Outline: (§1)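 Powder dissolved to saturation in pH 7.4 PBS (100 mM sodium phosphate, 150 mM NaCl), or in PBS with 10% Cdx, and shaken 24 h. After centrifugation, supernatant quantified by HPLC against a per-compound calibration line prepared from the DMSO stock.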

Mus musculus [2] = assay: Toxicity in Balb/c mouse model of hypereosinophilia assessed as induction of kidney lesions at 350 umol/kg, ip dosed daily 2 hrs before allergen challenge for […] and measured 24 hrs after last dose by Gomori's trichrome staining based histological analysis; assay type: organism-based; settings: in vivo
Mus musculus [3] = assay: Toxicity in Balb/c mouse model of hypereosinophilia assessed as reduction in body weight at 350 umol/kg, ip dosed daily 2 hrs before allergen challenge for 10 days and measured 24 hrs after last dose; assay type: organism-based; settings: in vivo
Outline: (§2)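 Mice given 10 daily administrations at 350 μmol/kg. Monitored for weight loss and for signs of toxicity, including prostration and bristly hair.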

Mus musculus [4] = assay: Toxicity in Balb/c mouse model of hypereosinophilia assessed as induction of bristly hair at 350 umol/kg, ip dosed daily 2 hrs before allergen challenge for 10 days and measured 24 hrs after last dose; assay type: organism-based; settings: in vivo; outline: as §2
[5] = Thermodynamic solubility in pH 7.4 PBS buffer incubated for 24 hrs at 22 degC by HPLC method; assay type: physicochemical; settings: read-out: Therm_solubility; outline: as §1
Mus musculus [6] = assay: Inhibition of macrophages infiltration in Balb/c mouse model of 8 day model of allergic eosinophilic airway inflammation at 300 nmol/kg dosed intranasally 2 hrs before ovalbumin challenge by hemocytometry; assay type: functional, organism-based
Mus musculus [7] = assay: Toxicity in Balb/c mouse model of hypereosinophilia assessed as reduction in body weight at 12.6 umol/kg, ip dosed daily 2 hrs before allergen challenge for 3 days and measured 24 hrs after last dose; assay type: organism-based; settings: in vivo
Outline: (§3)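 Same OVA model with i.p. dosing 2 h before each of the three challenges: neutraligands 350 μmol/kg in PBS/CMC 1%, AMD3100 12.6 μmol/kg, dexamethasone 2.5 μmol/kg. Body and spleen weight loss recorded 24 h after three daily administrations; n=6/group.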

[8] = target: T1, C-C motif chemokine 5 (Homo sapiens) (UniProt P13501); assay: Binding affinity to CCL5 (unknown origin) assessed as inhibition of CCL5-induced increase in intracellular calcium level in EGFP-tagged CCR5 expressing HEK cells at 10 uM
T1 sequence (whole entry): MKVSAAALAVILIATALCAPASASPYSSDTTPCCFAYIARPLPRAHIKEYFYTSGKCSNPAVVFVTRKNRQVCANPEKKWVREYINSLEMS

Mus musculus [9] = assay: Toxicity in Balb/c mouse model of hypereosinophilia assessed as induction of liver lesions at 350 umol/kg, ip dosed daily 2 hrs before allergen challenge for […] and measured 24 hrs after last dose by Gomori's trichrome staining based histological analysis; assay type: organism-based; settings: in vivo
[10] = target: Stromal cell-derived factor 1 (Homo sapiens, UniProt P48061); assay: Binding affinity to CXCL12 (unknown origin) assessed as inhibition of CXCL12 -induced increase in intracellular calcium level in EGFP-tagged CXCR4 expressing HEK cells at 10 uM; assay type: cell-based
Stromal cell-derived factor 1, sequence (P48061 whole entry): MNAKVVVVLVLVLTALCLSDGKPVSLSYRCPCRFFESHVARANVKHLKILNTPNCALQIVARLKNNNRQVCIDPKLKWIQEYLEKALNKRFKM
Outline: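 TRIC-r calcium assay, neutraligand protocol. Compound at 10 μM (DMSO control) tested against calcium responses triggered by 5 nM of each chemokine on its receptor line: CXCL12 on EGFP-CXCR4⁺ HEK, CCL17 or CCL22 on EGFP-CCR4⁺ HEK, CCL5 on EGFP-CCR5⁺ HEK, CCL2 on EGFP-CCR2⁺ HEK. Mean ± SD, n=3.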

Mus musculus [11] = assay: Toxicity in Balb/c mouse model of hypereosinophilia assessed as reduction in body weight at 350 umol/kg, ip dosed daily 2 hrs before allergen challenge for 3 days and measured 24 hrs after last dose; assay type: organism-based; design: scale not given: the % may be the effect or the level left; settings: in vivo; outline: as §3
[12] = Chemical stability in pH 7.4 PBS/Cdx buffer assessed as parent compound remaining at 10 uM incubated for 24 hrs by RP-HPLC method; assay type: physicochemical; settings: read-out: Stability
Outline: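 Compound diluted from DMSO stock to 10 μM final (1% DMSO) in PBS pH 7.4, or in PBS with 10% w/w (2-hydroxypropyl)-β-cyclodextrin. Sampled at t0, 2, 4, 6 and 24 h and injected directly onto RP-HPLC. Percent remaining relative to t0 from peak area.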

[13] = target: T2, C-C motif chemokine 17 (Homo sapiens) (UniProt Q92583); assay: Binding affinity to CCL17 (unknown origin) assessed as inhibition of CCL17-induced increase in intracellular calcium level in EGFP-tagged CCR4 expressing HEK cells at 10 uM
T2 sequence (whole entry): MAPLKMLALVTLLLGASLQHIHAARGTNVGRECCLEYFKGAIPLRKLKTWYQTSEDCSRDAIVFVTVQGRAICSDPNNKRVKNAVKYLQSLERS

solubility thermodynamic at 24 h [1]: > 5000 µM | solubility thermodynamic at 24 h [5]: 36.4 µM (≈ 12 µg/mL) | inhibition [8]: inactive | inhibition [10]: Active | remaining at 24 h, 10 µM [12]: 100% | inhibition [13]: inactive
SMILES: COc1cc(-c2cc(-c3ccc(Cl)cc3)nc(=O)[nH]2)ccc1O
Activity (Mus musculus [2]): Non-Toxic | Activity (Mus musculus [3]): Non-Toxic | Activity (Mus musculus [4]): Non-Toxic | inhibition (Mus musculus [6]): inactive | Activity (Mus musculus [7]): Non-Toxic | Activity (Mus musculus [9]): Non-Toxic | Activity (Mus musculus [11]): 0%

Reference: ChEMBL document CHEMBL4145692, “Discovery of a Locally and Orally Active CXCL12 Neutraligand (LIT-927) with Anti-inflammatory Effect in a Murine Model of Allergic Airway Hypereosinophilia” (J Med Chem, 2018)
